Source: publication PMC3206604 (Journal of natural products, 2011)

Legend:
[1] = tested on: HT-29 human colon cancer cells; experiment: Mitochondrial transmembrane potential; assay type: cell-based; details: HT-29 cells; for MTP ED50: reduction of mitochondrial transmembrane potential (ΔΨm)
In short: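 ΔΨm detected with a JC-1 mitochondrial membrane potential kit, following a previously established protocol. A positive control was run alongside the test compounds. Values were reported as ED50.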

human 20S proteasome [2] = target: human 20S proteasome (Homo sapiens, UniProt P28074); experiment: Proteasome inhibition assay; assay type: biochemical; details: for proteasome ED50 / IC50: Table 3, results expressed as ED50; for IC50: read-out: proteasome ED50
[3] = tested on: human colon cancer cells (HT-29); experiment: Cytotoxicity assay; assay type: cell-based; details: HT-29 cells, standard protocol
human 20S proteasome [4] = experiment: Proteasome inhibition assay; assay type: biochemical; details: Table 3, results expressed as ED50

| Molecule | MTP ED50 [1] [µM] | proteasome ED50 (human 20S proteasome [2]) [µM] | other results |
| --- | --- | --- | --- |
| O=C1C[C@@H](c2ccccc2)Oc2c(Cc3ccccc3O)c(O)c(Cc3cc(Cc4cc(Cc5ccccc5O)ccc4O)ccc3O)c(O)c21 [compound 2, (2S)-5,7-dihydroxy-6-(2‴-hydroxy-5‴-(2′‴-hydroxy-5′‴-(2″‴-hydroxybenzyl)benzyl)benzyl)-8-(2″-hydroxybenzyl)-flavanone] | 6.8 | >20 |  |
| CC(=O)O[C@H]1C(=O)[C@@]2(C)[C@H]([C@H](OC(=O)c3ccccc3)[C@]3(O)C[C@H](OC(=O)[C@H](O)[C@@H](NC(=O)c4ccccc4)c4ccccc4)C(C)=C1C3(C)C)[C@]1(OC(C)=O)CO[C@@H]1C[C@@H]2O [Paclitaxel] |  |  | cytotoxicity ED50 [3]: 0.006 µM |
| pipercallosine [compound 11] | 4.6 | >20 |  |
| 5,7-dihydroxy-6-(2‴-hydroxy-5‴-(2′‴-hydroxy-5′‴-(2″‴-hydroxy-5″‴-(2‴‴-hydroxybenzyl)benzyl)benzyl) benzyl)-8-(2″-hydroxybenzyl)-flavanone [compound 3] | 2.5 | >20 |  |
| O=C1C[C@@H](c2ccccc2)Oc2cc(O)cc(O)c21 [compound 10, pinocembrin] | >20 |  | MTP ED50 (text, printed in μg/mL) ([1]; called inactive): > 20 µg/mL; IC50 (human 20S proteasome [2]): 2.87 ± 0.26 µM |
| 5″-(2′‴-hydroxybenzyl)uvarinol [compound 9] | 2.3 | >20 |  |
| O=C1C[C@@H](c2ccccc2)Oc2c(Cc3cc(Cc4cc(Cc5ccccc5O)ccc4O)ccc3O)c(O)c(Cc3ccccc3O)c(O)c21 [compound 1, (2S)-5,7-dihydroxy-8-(2″-hydroxy-5″-(2′‴-hydroxy-5′‴-(2″‴-hydroxybenzyl)benzyl)benzyl)-6-(2‴-hydroxybenzyl)-flavanone] | 3.7 | >20 |  |
| O=C1C[C@@H](c2ccccc2)Oc2cc(O)c(Cc3ccccc3O)c(O)c21 [compound 5, isochamanetin] | 7.7 |  | IC50 (human 20S proteasome [2]): > 20 µM |
| 7-methoxychamanetin [compound 6] | 13.6 | >20 |  |
| O=C1C[C@@H](c2ccccc2)Oc2c(Cc3ccccc3O)c(O)c(Cc3ccccc3O)c(O)c21 [compound 7, dichamanetin] | 3.6 |  | inhibitory effect in proteasome assay (human 20S proteasome [2]; human 20S proteasome bioassay): did not show any inhibitory effect; proteasome ED50 (human 20S proteasome [4]): >20 µM |
| 7-methoxydichamanetin [compound 8] | 1.6 | 3.45 ± 0.18 |  |
| O=C1C[C@@H](c2ccccc2)Oc2c(Cc3cc(Cc4ccccc4O)ccc3O)c(O)c(Cc3cc(Cc4cc(Cc5ccccc5O)ccc4O)ccc3O)c(O)c21 [compound 4, (2S)-5,7-dihydroxy-6-(2‴-hydroxy-5‴-(2″‴-hydroxy-5″‴-(2‴‴-hydroxybenzyl)benzyl)benzyl)-8-(2″-hydroxy-5′‴-(2′‴-hydroxybenzyl)benzyl)-flavanone] | 3.9 | >20 |  |
